Data set [1] can be described thus: Binding affinity to Cy5-labelled-36 base pair double stranded DNA (unknown origin) measured under infrared laser light by microscale thermophoresis. Put shortly:
(§1)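 Microscale thermophoresis: 50 nM Cy5-labeled DNA titrated with ligand in 50 mM Tris pH 6.5, 15 mM NaCl, 10 mM MgCl2, 0.05 % Tween 20. IR laser at 10 % intensity, starting from room temperature. Fluorescence signals fitted assuming 1:1 binding to give Ka/EC50.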

The nature of data set [2]: Antiproliferative activity against human adriamycin-resistant Kelly cells after 72 hrs by CellTiter-Glo luminescent cell viability assay. The format is functional, cell-based. Summed up: (§2)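 1×10^3 cells/well, allowed to attach 24 h, then exposed 72 h to 0.05-20 µM drug. Viability by ATP luminescence (CellTiter-Glo) relative to untreated controls with medium correction. IC50 read from log-concentration survival curves, independent triplicates. Kelly-WT and doxorubicin-selected Kelly-ADR (tenfold resistant) cultured in RPMI1640 with 10 % FCS, 2 mM glutamine and pen/strep at 37°C, 5 % CO2.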

Data set [3] is described as follows: Drug uptake in nucleus of human Kelly cells at 10 uM after 72 hrs by fluorescence confocal microscopic method. The format is ADME. Put shortly: (§3)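 Live Kelly-WT or Kelly-ADR cells (1×10^4/well) exposed to 10 µM drug for 24 or 72 h at 37°C, 5 % CO2. Imaged by confocal laser scanning microscopy with a 63× water objective. Red signal is anthracycline-associated fluorescence.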

A short description of data set [4]: Drug uptake in cytosol of adriamycin-resistant human Kelly cells at 10 uM after 72 hrs by fluorescence confocal microscopic method. Type of data set: ADME. Put shortly:
as §3

Data set [5] in a line: Drug uptake in human Kelly cells at 10 uM after 24 hrs by fluorescence confocal microscopic method. The format is ADME, cell-based. Summed up:
as §3

A short description of data set [6]: Drug uptake in nucleus of adriamycin-resistant human Kelly cells at 10 uM after 72 hrs by fluorescence confocal microscopic method. The format is ADME. Summed up: as §3
A short description of data set [7]: Drug uptake in human adriamycin-resistant Kelly cells at 10 uM after 24 hrs by fluorescence confocal microscopic method. The format is ADME, cell-based. Put shortly:
as §3

Data set [8] can be described thus: Antiproliferative activity against human Kelly cells after 72 hrs by CellTiter-Glo luminescent cell viability assay. Type of data set: functional, cell-based. Put shortly:
as §2

The nature of data set [9]: Drug uptake in nucleus of human adriamycin-resistant Kelly cells at 10 uM after 24 hrs by fluorescence confocal microscopic method. The format is ADME. Put shortly: as §3
The nature of data set [10]: Binding affinity to Cy5-labelled-12 base pair double stranded DNA (unknown origin) measured under infrared laser light by microscale thermophoresis. Put shortly:
as §1

Data set [11] can be described thus: Drug uptake in human Kelly cells at 10 uM after 72 hrs by fluorescence confocal microscopic method. Type of data set: ADME, cell-based. Summed up:
as §3

The nature of data set [12]: Drug uptake in adriamycin-resistant human Kelly cell membranes at 10 uM after 72 hrs by fluorescence confocal microscopic method. The format is ADME. Put shortly: as §3
The test system of data set [13] is MCF7. Briefly: Antiproliferative activity against human MCF7 cells after 72 hrs by CellTiter-Glo luminescent cell viability assay. The format is functional, cell-based. Conditions: MCF7, 72 h.
Data set [14] can be described thus: Drug uptake in nucleus of human Kelly cells at 10 uM after 72 hrs by DRAQ5-staining based fluorescence confocal microscopic method. The format is ADME. Put shortly:
(§4)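 Kelly-WT or Kelly-ADR cells exposed 72 h to 10 µM drug. Nuclei counterstained with 5 µM DRAQ5 for 5 min before live confocal imaging at 37°C, 5 % CO2. Nuclear localization scored by overlay (colocalization) with the DRAQ5 signal.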

Data set [15] in a line: Drug uptake in human Kelly cell membrane at 10 uM after 24 hrs by fluorescence confocal microscopic method. The format is ADME, cell-based. Summed up: as §3
Data set [16] can be described thus: Drug uptake in cytosol of human Kelly cells at 10 uM after 72 hrs by fluorescence confocal microscopic method. Type of data set: ADME. Put shortly: as §3
Data set [17] can be described thus: Stability of the compound at pH 5 assessed as doxorubicin formation. The format is physicochemical. Conditions: buffer.
Data set [18] can be described thus: Potency index, ratio of doxorubicin IC50 to compound IC50 for human adriamycin-resistant Kelly cells. Type of data set: functional.
A short description of data set [19]: Drug uptake in nucleus of human adriamycin-resistant Kelly cells at 10 uM after 72 hrs by DRAQ5-staining based fluorescence confocal microscopic method. The format is ADME. Summed up:
as §4

Data set [20] in a line: Drug level treated with (S,S,R,S,S,S,E)-N,N'-((6S,9S,12S,15S,18S,21S,24S,27S)-30-acetamido-1-amino-6-carbamoyl-9,12,15,18,21,24,27-heptakis(3-guanidinopropyl)-1-imino-8,11,14,17,20,23,26,29,37-nonaoxo-32,33-dithia-2,7,10,13,16,19,22,25,28,36-decaazadotetracontane-38,42-diyl)bis(2-((E)-1-((2S,4S)-4-((2R,4S,5S,6S)-4-amino-5-hydroxy-6-methyltetrahydro-2H-pyran-2-yloxy)-2,5,12-trihydroxy-7-methoxy-6,11-dioxo-1,2,3,4,6,11-hexahydrotetracen-2-yl)-2-hydroxyethylideneaminooxy)acetamide)decaacetate at 1 mM in presence of glutathione at 1 min post dose by MALDI-TOF-mass spectroscopic analysis. Put shortly: (§5)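 Conjugate at 1 mM in DPBS pH 7.4 with 10 mM glutathione (tenfold excess), 37°C, shaking at 300 rpm. Disulfide reduction followed by HPLC at 480 nm over 24 h. Cleavage products identified by MALDI-TOF MS.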

The nature of data set [21]: Potency index, ratio of doxorubicin EC50 to compound EC50 for binding affinity to Cy5-labelled-36 base pair double stranded DNA (unknown origin).
Data set [22] can be described thus: Potency index, ratio of doxorubicin Ka to compound Ka for binding affinity to Cy5-labelled-36 base pair double stranded DNA (unknown origin).
Data set [23] in a line: Drug level treated with (S,S,R,S,S,S,E)-N,N'-((6S,9S,12S,15S,18S,21S,24S,27S)-30-acetamido-1-amino-6-carbamoyl-9,12,15,18,21,24,27-heptakis(3-guanidinopropyl)-1-imino-8,11,14,17,20,23,26,29,37-nonaoxo-32,33-dithia-2,7,10,13,16,19,22,25,28,36-decaazadotetracontane-38,42-diyl)bis(2-((E)-1-((2S,4S)-4-((2R,4S,5S,6S)-4-amino-5-hydroxy-6-methyltetrahydro-2H-pyran-2-yloxy)-2,5,12-trihydroxy-7-methoxy-6,11-dioxo-1,2,3,4,6,11-hexahydrotetracen-2-yl)-2-hydroxyethylideneaminooxy)acetamide)decaacetate at 1 mM in presence of glutathione at 3 hrs post dose by MALDI-TOF-mass spectroscopic analysis. Put shortly: as §5

A short description of data set [24]: Drug level treated with (S,S,R,S,S,S,E)-N,N'-((6S,9S,12S,15S,18S,21S,24S,27S)-30-acetamido-1-amino-6-carbamoyl-9,12,15,18,21,24,27-heptakis(3-guanidinopropyl)-1-imino-8,11,14,17,20,23,26,29,37-nonaoxo-32,33-dithia-2,7,10,13,16,19,22,25,28,36-decaazadotetracontane-38,42-diyl)bis(2-((E)-1-((2S,4S)-4-((2R,4S,5S,6S)-4-amino-5-hydroxy-6-methyltetrahydro-2H-pyran-2-yloxy)-2,5,12-trihydroxy-7-methoxy-6,11-dioxo-1,2,3,4,6,11-hexahydrotetracen-2-yl)-2-hydroxyethylideneaminooxy)acetamide)decaacetate at 1 mM in presence of glutathione after 24 hrs by MALDI-TOF-mass spectroscopic analysis. Summed up: as §5

Active and inactive are the calls of the source. No cut-off for these calls is given here. A value given as a limit tells only on which side of the number the result lay.

The molecule `COc1cccc2c1C(=O)c1c(O)c3c(c(O)c1C2=O)C[C@@](O)(C(=O)CO)C[C@@H]3O[C@H]1C[C@H](N)[C@H](O)[C@H](C)O1` [DOXORUBICIN] returned an EC50 in [1] of 1160 nM. For the same molecule, the Kd in data set [1] was 1130 nM. The IC50 in [2] was 6570 nM; in data set [8] it was 180 nM. The Drug uptake entry in [3] is given as “Active”; in data set [4], “Not Active”; in [5] it was “Active”; in [6], “Not Active”; in [7], “Active”; in data set [9] it was “Active”. Besides, the Drug uptake result in data set [11] is recorded as “Active”. In addition, the result in data set [10] was inactive.

In the case of `CC(=O)O.CC(=O)O.CC(=O)O.CC(=O)O.CC(=O)O.CC(=O)O.CC(=O)O.CC(=O)O.CC(=O)O.CC(=O)O.COc1cccc2c1C(=O)c1c(O)c3c(c(O)c1C2=O)C[C@@](O)(/C(CO)=N/OCC(=O)NCCCC[C@H](NC(=O)CO/N=C(\CO)[C@]1(O)Cc2c(O)c4c(c(O)c2[C@@H](O[C@H]2C[C@H](N)[C@H](O)[C@H](C)O2)C1)C(=O)c1c(OC)cccc1C4=O)C(=O)NCCSSC[C@H](NC(C)=O)C(=O)N[C@@H](CCCNC(=N)N)C(=O)N[C@@H](CCCNC(=N)N)C(=O)N[C@@H](CCCNC(=N)N)C(=O)N[C@@H](CCCNC(=N)N)C(=O)N[C@@H](CCCNC(=N)N)C(=O)N[C@@H](CCCNC(=N)N)C(=O)N[C@@H](CCCNC(=N)N)C(=O)N[C@@H](CCCNC(=N)N)C(N)=O)C[C@@H]3O[C@H]1C[C@H](N)[C@H](O)[C@H](C)O1`, the Drug uptake result in [12], in data set [14], in data set [5], in [15], in data set [16] and in data set [6] was “Active” each time. The Drug uptake result in data set [7], in data set [19] and in [11] was “Active” throughout. Moreover, the IC50 in data set [2] was determined as 2760 nM; in data set [13] it was 3660 nM; in data set [8], 2470 nM. In addition, the Stability entry in data set [17] is listed as “Stable”. Also, the “Ratio IC50” value in data set [18] was 3.

On to `COc1cccc2c1C(=O)c1c(O)c3c(c(O)c1C2=O)C[C@@](O)(/C(CO)=N/OCC(=O)NCCCC[C@H](NC(=O)CO/N=C(\CO)[C@]1(O)Cc2c(O)c4c(c(O)c2[C@@H](O[C@H]2C[C@H](N)[C@H](O)[C@H](C)O2)C1)C(=O)c1c(OC)cccc1C4=O)C(=O)NCCS)C[C@@H]3O[C@H]1C[C@H](N)[C@H](O)[C@H](C)O1`, for which the Drug metabolism result in data set [20] is “Metabolite detected”.

Regarding `COc1cccc2c1C(=O)c1c(O)c3c(c(O)c1C2=O)C[C@@](O)(/C(CO)=N/OCC(=O)NCCCC[C@H](NC(=O)CO/N=C(\CO)[C@]1(O)Cc2c(O)c4c(c(O)c2[C@@H](O[C@H]2C[C@H](N)[C@H](O)[C@H](C)O2)C1)C(=O)c1c(OC)cccc1C4=O)C(=O)NCCSSc1ccccn1)C[C@@H]3O[C@H]1C[C@H](N)[C@H](O)[C@H](C)O1`, in data set [21], the Ratio EC50 worked out at 10. Further, in [1], the EC50 came out at 150 nM, the Ka is 7.9 ×10⁶ /M and the Kd turned out to be 126 nM. The molecule further returned an IC50 in data set [2] of 7330 nM. The molecule also registered an IC50 in [13] of 6730 nM. The Ratio in [22] was 10. This molecule also displayed an IC50 in data set [8] of 1790 nM. Moreover, the result in data set [10] was inactive.

Consider `COc1cccc2c1C(=O)c1c(O)c3c(c(O)c1C2=O)C[C@@](O)(/C(CO)=N/OCC(=O)NCCCC[C@H](NC(=O)CO/N=C(\CO)[C@]1(O)Cc2c(O)c4c(c(O)c2[C@@H](O[C@H]2C[C@H](N)[C@H](O)[C@H](C)O2)C1)C(=O)c1c(OC)cccc1C4=O)C(=O)NCCSSC[C@H](NC(=O)CC[C@@H](N)C(=O)O)C(=O)NCC(=O)O)C[C@@H]3O[C@H]1C[C@H](N)[C@H](O)[C@H](C)O1`, for which, in [23], the Drug metabolism entry is “Metabolite detected”.

Regarding `COc1cccc2c1C(=O)c1c(O)c3c(c(O)c1C2=O)C[C@@](O)(/C(CO)=N/OCC(=O)NCCCC[C@H](NC(=O)CO/N=C(\CO)[C@]1(O)Cc2c(O)c4c(c(O)c2[C@@H](O[C@H]2C[C@H](N)[C@H](O)[C@H](C)O2)C1)C(=O)c1c(OC)cccc1C4=O)C(=O)NCCSSCCNC(=O)[C@H](CCCCNC(=O)CO/N=C(\CO)[C@]1(O)Cc2c(O)c4c(c(O)c2[C@@H](O[C@H]2C[C@H](N)[C@H](O)[C@H](C)O2)C1)C(=O)c1c(OC)cccc1C4=O)NC(=O)CO/N=C(\CO)[C@]1(O)Cc2c(O)c4c(c(O)c2[C@@H](O[C@H]2C[C@H](N)[C@H](O)[C@H](C)O2)C1)C(=O)c1c(OC)cccc1C4=O)C[C@@H]3O[C@H]1C[C@H](N)[C@H](O)[C@H](C)O1`, the Drug metabolism entry in data set [24] is listed as “Metabolite detected”.

As to `CC(=O)N[C@@H](CS)C(=O)N[C@@H](CCCNC(=N)N)C(=O)N[C@@H](CCCNC(=N)N)C(=O)N[C@@H](CCCNC(=N)N)C(=O)N[C@@H](CCCNC(=N)N)C(=O)N[C@@H](CCCNC(=N)N)C(=O)N[C@@H](CCCNC(=N)N)C(=O)N[C@@H](CCCNC(=N)N)C(=O)N[C@@H](CCCNC(=N)N)C(N)=O`, the IC50 in data set [2], in data set [13] and in [8] was at least 100000 nM each time.

The record behind these values is ChEMBL document CHEMBL4011584, “Overcoming drug resistance by cell-penetrating peptide-mediated delivery of a doxorubicin dimer with high DNA-binding affinity” (Eur J Med Chem, 2017).
